Measurements published in ChEMBL document CHEMBL2203085, “Modification of a promiscuous inhibitor shifts the inhibition from γ-secretase to FLT-3” (Bioorg Med Chem Lett, 2012).

Key:
[1] = molecular target: Cyclin-dependent kinase 2/cyclin A (Homo sapiens) (UniProt P24941+P20248+P78396); assay: Inhibition of human recombinant CDK2/cyclin A using Ulight-CFFKNIVTPRTPPPSQGK-amide as substrate assessed as residual activity at 1 uM after 30 mins relative to staurosporine; type: protein-complex assay
Procedure, shortened: (§1)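 Part of a 50-kinase panel screen at a single concentration. Residual activity is given as percent of control specific activity, calculated as (measured specific activity/control specific activity) × 100, with staurosporine as the control. The kinase-specific details are in the supplementary data.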

Danio rerio = species: Danio rerio; assay: Toxicity against zebra fish embryo assessed as developmental delay at 20 uM incubated from 4 hrs to 48 hrs post fertilization by microscopic analysis; type: organism-based; details: zebrafish, in vivo
Procedure, shortened: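 Zebrafish embryos were collected and kept in E2 medium at 28 °C. Compound was added at 4–5 hpf at 5 or 20 µM alongside untreated controls. Phenotypes were compared with controls at 48 hpf.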

[2] = molecular target: Glycogen synthase kinase-3 beta (Homo sapiens) (UniProt P49841); assay: Inhibition of human recombinant GSK3beta using Ulight-CFFKNIVTPRTPPPSQGK-amide as substrate assessed as residual activity at 1 uM after 90 mins relative to staurosporine; procedure, shortened: as §1
[3] = molecular target: Serine/threonine-protein kinase MARK1 (Homo sapiens) (UniProt Q9P0L2); assay: Inhibition of human recombinant MARK1 using Ulight-RRRSLLE as substrate assessed as residual activity at 1 uM after 30 mins relative to staurosporine; procedure, shortened: as §1
[4] = molecular target: Ephrin type-B receptor 4 (Homo sapiens) (UniProt P54760); assay: Inhibition of human recombinant EPHB4 expressed in insect cells using Ulight-TK peptide as substrate assessed as residual activity at 1 uM after 90 mins relative to staurosporine; procedure, shortened: as §1
[5] = molecular target: Tyrosine-protein kinase JAK3 (Homo sapiens) (UniProt P52333); assay: Inhibition of human recombinant JAK3 using Ulight-CAGAGAIETDKEYYTVKD as substrate assessed as residual activity at 1 uM after 60 mins relative to staurosporine; procedure, shortened: as §1
[6] = molecular target: Mitogen-activated protein kinase 1 (Homo sapiens) (UniProt P28482); assay: Inhibition of human recombinant ERK2 expressed in Escherichia coli using Ulight-CFFKNIVTPRTPPPSQGK-amide as substrate assessed as residual activity at 1 uM after 15 mins relative to staurosporine; procedure, shortened: as §1
[7] = molecular target: Serine/threonine-protein kinase 26 (Homo sapiens) (UniProt Q9P289); assay: Inhibition of human recombinant MST4 using Ulight-TM- PKC as substrate assessed as residual activity at 1 uM after 30 mins relative to staurosporine; procedure, shortened: as §1
[8] = molecular target: Epidermal growth factor receptor (Homo sapiens) (UniProt P00533); assay: Inhibition of human recombinant EGFR expressed in insect cells using Ulight-CAGAGAIETDKEYYTVKD as substrate assessed as residual activity at 1 uM after 15 mins relative to staurosporine; procedure, shortened: as §1
[9] = molecular target: Glycogen synthase kinase-3 alpha (Homo sapiens) (UniProt P49840); assay: Inhibition of human recombinant GSK3alpha using Ulight-CFFKNIVTPRTPPPSQGK-amide as substrate assessed as residual activity at 1 uM after 60 mins relative to staurosporine; procedure, shortened: as §1
[10] = molecular target: Serine/threonine-protein kinase PLK1 (Homo sapiens) (UniProt P53350); assay: Inhibition of human recombinant PLK1 using Ulight-FLGFTYVAP as substrate assessed as residual activity at 1 uM after 60 mins relative to staurosporine; procedure, shortened: as §1
[11] = molecular target: Inhibitor of nuclear factor kappa-B kinase subunit alpha (Homo sapiens) (UniProt O15111); assay: Inhibition of human recombinant IKKalpha expressed in Sf21 cells using + Ulight-IkappaB-alpha as substrate assessed as residual activity at 1 uM after 30 mins relative to staurosporine; procedure, shortened: as §1
Gamma-secretase = assay: Inhibition of gamma secretase in human H4 cells expressing APP695 assessed as inhibition of Abeta42 production after 20 to 24 hrs by liquid phase electrochemiluminescence assay; type: cell-based
Procedure, shortened: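 Aβ42 generation in H4 APP#9 cells was quantified by a previously described liquid-phase electrochemiluminescence (LPECL) assay of the Aβ42 isoform as the read-out of γ-secretase inhibition.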

H4 [12] = assay: Selectivity ratio of IC50 for gamma secretase in human H4 cells to IC50 for human recombinant FLT3; type: cell-based
[13] = molecular target: 3-phosphoinositide-dependent protein kinase 1 (Homo sapiens) (UniProt O15530); assay: Inhibition of human recombinant PDK1 expressed in insect cells using Ulight-FLGFTYVAP as substrate assessed as residual activity at 1 uM after 90 mins relative to staurosporine; procedure, shortened: as §1
[14] = molecular target: Dual specificity mitogen-activated protein kinase kinase 6 (Homo sapiens) (UniProt P52564); assay: Inhibition of human recombinant MKK6 using inactive p38alpha as substrate assessed as residual activity at 1 uM after 10 mins relative to staurosporine; procedure, shortened: as §1
[15] = molecular target: RAC-alpha serine/threonine-protein kinase (Homo sapiens) (UniProt P31749); assay: Inhibition of human recombinant AKT1 expressed in insect cells using CKRREILSRRPSYRK as substrate assessed as residual activity at 1 uM after 60 mins relative to staurosporine; procedure, shortened: as §1
[16] = molecular target: Aurora kinase A (Homo sapiens) (UniProt O14965); assay: Inhibition of human recombinant Aurora A expressed in Sf21 cells using Ulight-RRRSLLE as substrate assessed as residual activity at 1 uM after 15 mins relative to staurosporine; procedure, shortened: as §1
[17] = molecular target: Hepatocyte growth factor receptor (Homo sapiens) (UniProt P08581); assay: Inhibition of human recombinant cMET expressed in insect cells using Ulight-CAGAGAIETDKEYYTVKD as substrate assessed as residual activity at 1 uM after 60 mins relative to staurosporine
Procedure, shortened: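 Single-point kinase-panel screen at 1 µM test concentration. Specific activity was measured and expressed as percent of the staurosporine control, calculated as (measured specific activity / control specific activity) × 100.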

[18] = molecular target: Serine/threonine-protein kinase Sgk1 (Homo sapiens) (UniProt O00141); assay: Inhibition of human recombinant SGK1 using Ulight-RRRSLLE as substrate assessed as residual activity at 1 uM after 30 mins relative to staurosporine; procedure, shortened: as §1
[19] = molecular target: Serine/threonine-protein kinase PAK 4 (Homo sapiens) (UniProt O96013); assay: Inhibition of human recombinant PAK4 expressed in insect cells using Ulight-RRRSLLE as substrate assessed as residual activity at 1 uM after 30 mins relative to staurosporine; procedure, shortened: as §1
[20] = molecular target: Serine/threonine-protein kinase Chk1 (Homo sapiens) (UniProt O14757); assay: Inhibition of human recombinant CHK1 expressed in insect cells using CKRREILSRRPSYRK as substrate assessed as residual activity at 1 uM after 30 mins relative to staurosporine; procedure, shortened: as §1
[21] = molecular target: Receptor-type tyrosine-protein kinase FLT3 (Homo sapiens) (UniProt P36888); assay: Inhibition of human recombinant FLT3 expressed in insect cells using Ulight-CAGAGAIETDKEYYTVKD as substrate assessed as residual activity at 1 uM after 90 mins relative to staurosporine; procedure, shortened: as §1
[22] = molecular target: Fibroblast growth factor receptor 3 (Homo sapiens) (UniProt P22607); assay: Inhibition of human recombinant FGFR3 using Ulight-CAGAGAIETDKEYYTVKD as substrate assessed as residual activity at 1 uM after 90 mins relative to staurosporine; procedure, shortened: as §1
[23] = molecular target: Serine/threonine-protein kinase Nek2 (Homo sapiens) (UniProt P51955); assay: Inhibition of human recombinant NEK2 expressed in insect cells using Ulight-FLGFTYVAP as substrate assessed as residual activity at 1 uM after 60 mins relative to staurosporine; procedure, shortened: as §1
[24] = molecular target: Protein kinase C beta type (Homo sapiens) (UniProt P05771); assay: Inhibition of human recombinant PKCbeta2 using CKRREILSRRPSYRK as substrate assessed as residual activity at 1 uM after 15 mins relative to staurosporine; procedure, shortened: as §1
[25] = molecular target: Fibroblast growth factor receptor 2 (Homo sapiens) (UniProt P21802); assay: Inhibition of human recombinant FGFR2 using Ulight-CAGAGAIETDKEYYTVKD as substrate assessed as residual activity at 1 uM after 15 mins relative to staurosporine; procedure, shortened: as §1
Homo sapiens = species: Homo sapiens; assay: Inhibition of human recombinant PKA expressed in Escherichia coli using Ulight-RRRSLLE as substrate assessed as residual activity at 1 uM after 10 mins relative to staurosporine; procedure, shortened: as §1
H4 [26] = assay: Cytotoxicity against human H4 cells at 20 uM; type: cell-based; details: h4, 20 µM
Procedure, shortened: (§2)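 H4 APP#9 cells were used for cell-based toxicity testing, and toxicity was scored as yes or no at each concentration tested.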

H4 [27] = assay: Cytotoxicity against human H4 cells at 40 uM; type: cell-based; details: h4, 40 µM; procedure, shortened: as §2
H4 [28] = assay: Cytotoxicity against human H4 cells at 80 uM; type: cell-based; details: h4, 80 µM; procedure, shortened: as §2
H4 [29] = assay: Cytotoxicity against human H4 cells at 160 uM; type: cell-based; details: h4, 160 µM; procedure, shortened: as §2
H4 [30] = assay: Cytotoxicity against human H4 cells at 10 uM; type: cell-based; details: h4, 10 µM; procedure, shortened: as §2

Serine/threonine-protein kinase Sgk1 (Homo sapiens), sequence (O00141 whole entry): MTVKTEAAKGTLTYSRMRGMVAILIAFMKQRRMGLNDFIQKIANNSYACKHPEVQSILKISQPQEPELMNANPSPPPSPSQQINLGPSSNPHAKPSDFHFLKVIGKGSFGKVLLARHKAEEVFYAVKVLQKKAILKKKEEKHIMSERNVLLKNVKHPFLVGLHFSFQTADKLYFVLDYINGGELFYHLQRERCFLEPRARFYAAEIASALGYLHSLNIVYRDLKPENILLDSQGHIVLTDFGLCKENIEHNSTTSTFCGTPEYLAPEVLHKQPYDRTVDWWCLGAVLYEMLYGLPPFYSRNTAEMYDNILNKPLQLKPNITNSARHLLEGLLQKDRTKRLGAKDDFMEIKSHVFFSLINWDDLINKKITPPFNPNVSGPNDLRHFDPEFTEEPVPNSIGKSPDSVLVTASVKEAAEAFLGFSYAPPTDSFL
Tyrosine-protein kinase JAK3 (Homo sapiens), sequence (P52333 whole entry): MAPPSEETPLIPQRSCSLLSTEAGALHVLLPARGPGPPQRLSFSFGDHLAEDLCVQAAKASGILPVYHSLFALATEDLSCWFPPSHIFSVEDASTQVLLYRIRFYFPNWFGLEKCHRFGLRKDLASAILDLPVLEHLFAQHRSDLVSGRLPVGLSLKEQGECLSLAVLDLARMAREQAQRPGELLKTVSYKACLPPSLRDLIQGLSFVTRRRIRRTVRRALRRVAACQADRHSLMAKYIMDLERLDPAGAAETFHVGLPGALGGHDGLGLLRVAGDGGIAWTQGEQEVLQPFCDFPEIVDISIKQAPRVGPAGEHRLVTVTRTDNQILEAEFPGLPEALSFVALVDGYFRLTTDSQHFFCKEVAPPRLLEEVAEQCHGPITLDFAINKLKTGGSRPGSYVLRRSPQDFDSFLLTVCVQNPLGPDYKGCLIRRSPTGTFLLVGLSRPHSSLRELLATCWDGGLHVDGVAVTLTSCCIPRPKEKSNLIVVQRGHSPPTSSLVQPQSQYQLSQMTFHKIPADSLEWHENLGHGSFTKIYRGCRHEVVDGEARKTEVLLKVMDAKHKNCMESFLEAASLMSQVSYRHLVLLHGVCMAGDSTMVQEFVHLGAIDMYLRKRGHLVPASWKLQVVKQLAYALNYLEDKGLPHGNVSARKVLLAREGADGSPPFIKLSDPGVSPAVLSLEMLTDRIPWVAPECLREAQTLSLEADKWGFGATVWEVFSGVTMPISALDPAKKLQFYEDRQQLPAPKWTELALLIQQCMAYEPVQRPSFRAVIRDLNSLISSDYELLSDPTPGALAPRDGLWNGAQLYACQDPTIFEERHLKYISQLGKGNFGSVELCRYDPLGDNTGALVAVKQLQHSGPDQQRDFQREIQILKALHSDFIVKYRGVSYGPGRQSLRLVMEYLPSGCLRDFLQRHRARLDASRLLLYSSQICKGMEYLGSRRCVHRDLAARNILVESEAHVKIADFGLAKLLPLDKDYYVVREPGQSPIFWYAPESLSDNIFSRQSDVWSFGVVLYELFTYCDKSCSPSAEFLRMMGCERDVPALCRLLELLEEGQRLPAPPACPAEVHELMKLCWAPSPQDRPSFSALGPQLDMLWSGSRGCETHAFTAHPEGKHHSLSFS
RAC-alpha serine/threonine-protein kinase (Homo sapiens), sequence (P31749 whole entry): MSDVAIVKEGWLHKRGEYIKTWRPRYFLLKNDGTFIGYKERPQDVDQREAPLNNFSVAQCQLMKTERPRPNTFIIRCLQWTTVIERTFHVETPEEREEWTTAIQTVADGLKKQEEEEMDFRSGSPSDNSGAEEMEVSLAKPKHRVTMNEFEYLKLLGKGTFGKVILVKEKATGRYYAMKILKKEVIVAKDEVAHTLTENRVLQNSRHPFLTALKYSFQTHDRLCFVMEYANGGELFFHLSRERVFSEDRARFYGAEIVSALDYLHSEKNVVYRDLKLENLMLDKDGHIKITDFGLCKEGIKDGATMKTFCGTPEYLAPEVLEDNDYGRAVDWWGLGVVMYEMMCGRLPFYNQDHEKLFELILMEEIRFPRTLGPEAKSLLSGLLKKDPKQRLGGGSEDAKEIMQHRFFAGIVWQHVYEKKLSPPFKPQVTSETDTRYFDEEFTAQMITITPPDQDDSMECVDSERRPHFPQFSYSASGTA
Protein kinase C beta type (Homo sapiens), sequence (P05771 2-671 limits assumed): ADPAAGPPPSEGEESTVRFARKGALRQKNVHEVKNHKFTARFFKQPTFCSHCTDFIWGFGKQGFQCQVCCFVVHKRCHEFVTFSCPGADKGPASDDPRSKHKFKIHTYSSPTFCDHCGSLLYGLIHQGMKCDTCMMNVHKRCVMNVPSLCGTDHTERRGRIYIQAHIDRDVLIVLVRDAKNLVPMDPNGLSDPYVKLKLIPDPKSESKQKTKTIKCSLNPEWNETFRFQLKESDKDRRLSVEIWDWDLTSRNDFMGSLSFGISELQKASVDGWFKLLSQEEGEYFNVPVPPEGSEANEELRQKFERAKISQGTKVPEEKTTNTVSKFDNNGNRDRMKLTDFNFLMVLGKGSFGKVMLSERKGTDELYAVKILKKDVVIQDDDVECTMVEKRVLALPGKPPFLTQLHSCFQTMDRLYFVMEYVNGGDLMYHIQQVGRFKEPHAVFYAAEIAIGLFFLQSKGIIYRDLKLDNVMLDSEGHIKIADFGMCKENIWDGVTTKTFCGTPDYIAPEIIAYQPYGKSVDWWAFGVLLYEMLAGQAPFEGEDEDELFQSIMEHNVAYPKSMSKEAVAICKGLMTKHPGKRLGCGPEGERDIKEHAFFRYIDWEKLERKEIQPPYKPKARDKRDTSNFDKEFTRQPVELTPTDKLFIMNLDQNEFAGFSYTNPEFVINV
Serine/threonine-protein kinase PAK 4 (Homo sapiens), sequence (O96013 whole entry, looked up): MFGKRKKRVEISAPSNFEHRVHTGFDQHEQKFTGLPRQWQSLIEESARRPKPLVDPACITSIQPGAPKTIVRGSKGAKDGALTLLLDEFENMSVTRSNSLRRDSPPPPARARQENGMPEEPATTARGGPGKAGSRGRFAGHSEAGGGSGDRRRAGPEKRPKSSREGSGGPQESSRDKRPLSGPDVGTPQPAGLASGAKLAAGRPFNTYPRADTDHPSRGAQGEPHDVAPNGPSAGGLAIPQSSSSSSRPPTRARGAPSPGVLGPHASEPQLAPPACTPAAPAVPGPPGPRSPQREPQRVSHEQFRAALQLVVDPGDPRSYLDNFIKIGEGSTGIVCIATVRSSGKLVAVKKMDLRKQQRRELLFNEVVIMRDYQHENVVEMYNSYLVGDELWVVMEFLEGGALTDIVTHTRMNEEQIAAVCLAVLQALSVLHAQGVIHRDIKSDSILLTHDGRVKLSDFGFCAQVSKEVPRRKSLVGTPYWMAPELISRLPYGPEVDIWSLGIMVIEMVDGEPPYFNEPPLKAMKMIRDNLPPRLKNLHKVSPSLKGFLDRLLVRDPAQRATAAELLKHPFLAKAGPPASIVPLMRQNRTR
Ephrin type-B receptor 4 (Homo sapiens), sequence (P54760 whole entry): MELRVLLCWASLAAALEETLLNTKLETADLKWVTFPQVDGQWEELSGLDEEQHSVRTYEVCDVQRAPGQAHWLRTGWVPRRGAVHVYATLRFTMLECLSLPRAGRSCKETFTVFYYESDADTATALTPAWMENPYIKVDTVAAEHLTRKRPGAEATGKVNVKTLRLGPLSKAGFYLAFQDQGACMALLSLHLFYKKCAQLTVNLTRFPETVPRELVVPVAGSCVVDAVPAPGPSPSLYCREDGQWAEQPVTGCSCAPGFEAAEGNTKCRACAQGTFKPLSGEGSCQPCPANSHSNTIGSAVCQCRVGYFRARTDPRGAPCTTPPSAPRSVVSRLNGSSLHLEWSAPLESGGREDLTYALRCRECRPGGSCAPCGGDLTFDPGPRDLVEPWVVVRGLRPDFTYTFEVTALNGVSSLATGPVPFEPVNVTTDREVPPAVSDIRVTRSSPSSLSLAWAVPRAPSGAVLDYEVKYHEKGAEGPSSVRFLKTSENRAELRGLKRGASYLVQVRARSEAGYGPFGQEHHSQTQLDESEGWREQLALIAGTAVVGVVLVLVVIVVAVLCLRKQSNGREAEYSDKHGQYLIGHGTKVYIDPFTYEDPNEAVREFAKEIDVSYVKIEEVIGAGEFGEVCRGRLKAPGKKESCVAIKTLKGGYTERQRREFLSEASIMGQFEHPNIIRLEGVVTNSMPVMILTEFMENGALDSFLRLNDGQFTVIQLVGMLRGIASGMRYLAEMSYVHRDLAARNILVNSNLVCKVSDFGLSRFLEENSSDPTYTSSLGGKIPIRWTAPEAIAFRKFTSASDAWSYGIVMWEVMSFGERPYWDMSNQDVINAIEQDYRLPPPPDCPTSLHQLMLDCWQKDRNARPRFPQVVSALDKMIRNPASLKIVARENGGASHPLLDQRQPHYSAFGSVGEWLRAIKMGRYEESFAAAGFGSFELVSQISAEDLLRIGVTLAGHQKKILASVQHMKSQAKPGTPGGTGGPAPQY
Serine/threonine-protein kinase 26 (Homo sapiens), sequence (Q9P289 2-416 limits assumed): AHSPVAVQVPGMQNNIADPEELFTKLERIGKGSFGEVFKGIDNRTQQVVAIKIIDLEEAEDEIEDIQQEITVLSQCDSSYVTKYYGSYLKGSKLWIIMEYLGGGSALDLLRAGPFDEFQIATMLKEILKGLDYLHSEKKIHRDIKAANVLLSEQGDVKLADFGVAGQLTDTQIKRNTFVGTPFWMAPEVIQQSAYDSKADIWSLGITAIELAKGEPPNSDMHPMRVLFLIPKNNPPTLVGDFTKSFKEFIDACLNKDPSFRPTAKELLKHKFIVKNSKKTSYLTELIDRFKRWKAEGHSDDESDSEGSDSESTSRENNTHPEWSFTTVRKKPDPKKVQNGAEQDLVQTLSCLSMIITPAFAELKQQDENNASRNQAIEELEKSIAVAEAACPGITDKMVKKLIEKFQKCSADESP
Dual specificity mitogen-activated protein kinase kinase 6 (Homo sapiens), sequence (P52564 whole entry): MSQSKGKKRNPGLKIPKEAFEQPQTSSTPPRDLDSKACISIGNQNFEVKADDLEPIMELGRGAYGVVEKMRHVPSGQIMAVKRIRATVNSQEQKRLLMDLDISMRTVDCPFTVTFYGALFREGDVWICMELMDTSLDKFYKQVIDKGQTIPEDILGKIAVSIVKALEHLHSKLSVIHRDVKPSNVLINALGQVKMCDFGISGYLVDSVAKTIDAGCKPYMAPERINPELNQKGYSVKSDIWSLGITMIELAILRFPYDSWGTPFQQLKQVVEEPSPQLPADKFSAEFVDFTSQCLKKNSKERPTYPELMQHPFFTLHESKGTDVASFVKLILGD

Compound: CCN(CC)CCOc1ccc(/C=C2\C(=O)Nc3ccc(Cl)cc32)cc1
- Activity [1]: 93.5%
- Activity (Danio rerio): Toxic
- Activity [2]: 97%
- Activity [3]: 99.6%
- Activity [4]: 102%
- Activity [5]: 67.3%
- Activity [6]: 101%
- Activity [7]: 104%
- Activity [8]: 102%
- Activity [9]: 104%
- Activity [10]: 100%
- Activity [11]: 104%
- IC50 (Gamma-secretase): 17.7 µM
- Ratio IC50 (H4 [12]): 1000
- Activity [13]: 107%
- Activity [14]: 101%
- Activity [15]: 101%
- Activity [16]: 99.6%
- Activity [17]: 97.2%
- Activity [18]: 96%
- Activity [19]: 101%
- Activity [20]: 95.8%
- Activity [21]: 14.7%
- Activity [22]: 92.9%
- Activity [23]: 107%
- Activity [24]: 99.4%
- Activity [25]: 100%
- Activity (Homo sapiens): 98.7%

Compound: COc1cc(/C=C2\C(=O)Nc3ccc(Cl)cc32)ccc1S(C)(=O)=O
- Activity (H4 [26]): Toxic
- IC50 (Gamma-secretase): 7.3 µM

Compound: CCCCOc1ccc(/C=C2\C(=O)Nc3ccc(Cl)cc32)cc1
- IC50 (Gamma-secretase): > 40 µM
- Activity (H4 [27]): Non-toxic

Compound: COc1cc(/C=C2\C(=O)Nc3ccc(Cl)cc32)ccc1OCCN(C)C
- IC50 (Gamma-secretase): 11.5 µM
- Activity (H4 [27]): Toxic

Compound: N#CCCCOc1ccc(/C=C2\C(=O)Nc3ccc(Cl)cc32)cc1
- IC50 (Gamma-secretase): > 40 µM
- Activity (H4 [27]): Toxic

Compound: COc1cc(/C=C2\C(=O)Nc3ccc(Cl)cc32)ccc1-n1cnc(C)c1
- Activity (H4 [28]): Toxic
- IC50 (Gamma-secretase): 6.7 µM

Compound: O=C1Nc2ccc(Cl)cc2/C1=C/c1ccc(OCCN2CCOCC2)cc1
- IC50 (Gamma-secretase): 11.3 µM
- Activity (H4 [27]): Non-toxic

Compound: Cn1c2ccccc2c2cc(/C=C3\C(=O)Nc4ccccc43)ccc21
- Activity (H4 [28]): Toxic
- IC50 (Gamma-secretase): 27.6 µM

Compound: CCN(CC)CCOc1ccc(/C=C2\C(=O)Nc3ccc(Cl)cc32)cc1OC
- IC50 (Gamma-secretase): 11.5 µM
- Activity (H4 [27]): Toxic

Compound: O=C1Nc2ccc(Cl)cc2/C1=C/c1cc(Br)c(O)c(Br)c1
- IC50 (Gamma-secretase): 15 µM
- Activity (H4 [27]): Non-toxic

Compound: CN(C)CCOc1ccc(/C=C2\C(=O)Nc3ccc(Cl)cc32)cc1
- IC50 (Gamma-secretase): 7.6 µM
- Activity (H4 [27]): Non-toxic

Compound: COc1cc(OCCN(C)C)ccc1/C=C1\C(=O)Nc2ccc(Cl)cc21
- IC50 (Gamma-secretase): 10 µM
- Activity (H4 [27]): Non-toxic

Compound: COc1ccc(/C=C2\C(=O)Nc3ccc(Cl)cc32)cc1
- IC50 (Gamma-secretase): > 40 µM
- Activity (H4 [27]): Non-toxic

Compound: COC(=O)c1ccc(COc2ccc(/C=C3\C(=O)Nc4ccc(Cl)cc43)cc2)cc1
- IC50 (Gamma-secretase): 38.8 µM
- Activity (H4 [27]): Non-toxic

Compound: O=C1Nc2ccc(Cl)cc2/C1=C/c1ccc(OCCCCl)cc1
- IC50 (Gamma-secretase): 4.7 µM
- Activity (H4 [27]): Toxic

Compound: N#Cc1ccc(COc2ccc(/C=C3\C(=O)Nc4ccc(Cl)cc43)cc2)cc1
- IC50 (Gamma-secretase): 27.3 µM
- Activity (H4 [27]): Non-toxic

Compound: COc1cc(/C=C2\C(=O)Nc3ccc(Cl)cc32)ccc1OCCCC#N
- IC50 (Gamma-secretase): > 160 µM
- Activity (H4 [29]): Non-toxic

Compound: N#Cc1cccc(COc2ccc(/C=C3\C(=O)Nc4ccc(Cl)cc43)cc2)c1
- IC50 (Gamma-secretase): > 40 µM
- Activity (H4 [27]): Non-toxic

Compound: O=C1Nc2ccc(Cl)cc2/C1=C/c1ccc(O)cc1
- IC50 (Gamma-secretase): 47.6 µM
- Activity (H4 [27]): Non-toxic

Compound: O=C1Nc2ccc(Cl)cc2/C1=C/c1ccc(OCCCc2nnn[nH]2)cc1
- IC50 (Gamma-secretase): 17.7 µM
- Activity (H4 [27]): Toxic

Compound: CN(C)c1ccc(/N=N/c2ccc(/C=C3\C(=O)Nc4ccccc43)cc2)cc1
- Activity (H4 [28]): Non-toxic
- IC50 (Gamma-secretase): > 80 µM

Compound: Cn1c2ccccc2c2cc(/C=C3\C(=O)Nc4ccc(Cl)cc43)ccc21
- Activity (H4 [28]): Non-toxic
- IC50 (Gamma-secretase): 19.8 µM

Compound: Cc1cn(-c2ccc(Oc3ccc(/C=C4\C(=O)Nc5ccc(Cl)cc54)cc3)cc2)cn1
- Activity (H4 [30]): Toxic
- IC50 (Gamma-secretase): 5.4 µM
